How the values were obtained:
Renin = target: T1, Renin (Homo sapiens, UniProt P00797); assay: Inhibition of human renin
T1 sequence (P00797 whole entry): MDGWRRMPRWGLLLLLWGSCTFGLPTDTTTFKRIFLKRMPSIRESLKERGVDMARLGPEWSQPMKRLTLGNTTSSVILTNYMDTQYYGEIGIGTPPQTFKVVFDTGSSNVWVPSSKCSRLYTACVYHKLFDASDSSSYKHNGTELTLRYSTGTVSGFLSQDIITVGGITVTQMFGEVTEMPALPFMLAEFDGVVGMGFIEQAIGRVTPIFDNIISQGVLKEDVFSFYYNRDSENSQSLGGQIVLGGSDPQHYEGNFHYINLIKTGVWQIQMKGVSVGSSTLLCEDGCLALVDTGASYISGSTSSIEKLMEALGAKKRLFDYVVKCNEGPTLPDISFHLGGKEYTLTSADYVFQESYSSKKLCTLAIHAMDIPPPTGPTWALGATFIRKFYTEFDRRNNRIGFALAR
How it was run: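 Purified human renal renin, 0.24 mGu, with pure human angiotensinogen (0.21 μM) at 37 °C in 0.135 M maleate pH 6.0 containing 3 mM EDTA, 1.4 mM PMSF, 0.44% BSA and 1% DMSO (final). At least three inhibitor concentrations bracketing the IC50 preincubated with enzyme 5 min, then 10.0 min reaction stopped by freezing. Angiotensin I read by RIA; IC50 by regression of percent inhibition.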

Renin (Homo sapiens) [1] = target: T2, Renin (Homo sapiens) (UniProt P00797); assay: Compound was evaluated for percent inhibition of renin at a concentration of 5e-8M at 5 min pre-incubation time
T2 sequence (whole entry): T1 sequence (P00797 whole entry)
How it was run: (§1)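 Purified human renal renin with pure human angiotensinogen (0.21 μM final) in 0.135 M maleate buffer pH 6.0, 3 mM EDTA, 1.4 mM PMSF, 0.44% BSA, 1% DMSO. Inhibitor at one fixed concentration, preincubated with renin 5 or 60 min at 37 °C before substrate addition. Reaction then ran 10.0 min, stopped by freezing. Angiotensin I measured by radioimmunoassay; percent inhibition reported.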

Renin (Homo sapiens) [2] = target: T2, Renin (Homo sapiens); assay: Compound was evaluated for percent inhibition of renin at a concentration of 5e-8M at 60 min pre-incubation time; how it was run: as §1
Renin (Homo sapiens) [3] = target: T2, Renin (Homo sapiens); assay: Compound was evaluated for percent inhibition of renin at a concentration of 2.5*10e-8 M at 5 min pre-incubation time; how it was run: as §1
Renin (Homo sapiens) [4] = target: T2, Renin (Homo sapiens); assay: Compound was evaluated for percent inhibition of renin at a concentration of 2.5*10e-8 M at 60 min preincubation time; how it was run: as §1
Renin (Homo sapiens) [5] = target: T2, Renin (Homo sapiens); assay: Compound was evaluated for percent inhibition of renin at a concentration of 4E-7M at 5 min pre-incubation time; how it was run: as §1
Renin (Homo sapiens) [6] = target: T2, Renin (Homo sapiens); assay: Compound was evaluated for percent inhibition of renin at a concentration of 4E-7M at 60 min pre-incubation time; how it was run: as §1
Renin (Homo sapiens) [7] = target: T2, Renin (Homo sapiens); assay: Compound was evaluated for percent inhibition of renin at a concentration of 1E-8M at 5 min pre-incubation time; how it was run: as §1
Renin (Homo sapiens) [8] = target: T2, Renin (Homo sapiens); assay: Compound was evaluated for percent inhibition of renin at a concentration of 1E-8M at 60 min pre-incubation time; how it was run: as §1
Renin (Homo sapiens) [9] = target: T2, Renin (Homo sapiens); assay: Compound was evaluated for percent inhibition of renin at a concentration of 5E-8 M at 5 min pre-incubation time; how it was run: as §1
Renin (Homo sapiens) [10] = target: T2, Renin (Homo sapiens); assay: Compound was evaluated for percent inhibition of renin at a concentration of 5E-8 M at 60 min pre-incubation time; how it was run: as §1

| Compound | IC50 (Renin) | other results |
| --- | --- | --- |
| C=C(C[C@H](O)[C@H](CC1CCCCC1)NC(=O)[C@H](C)NC(=O)[C@H](Cc1ccccc1)NC(=O)OC(C)(C)C)C(=O)NCCN(C)C | 400 nM | – |
| C=C(C[C@H](O)[C@H](CC1CCCCC1)NC(=O)[C@H](C)NC(=O)[C@H](Cc1ccccc1)NC(=O)OC(C)(C)C)C(=O)NC | 50 nM | inhibition (Renin (Homo sapiens) [1]): 44%; inhibition (Renin (Homo sapiens) [2]): 37% |
| C=C(C[C@H](O)[C@H](CC1CCCCC1)NC(=O)[C@H](C)NC(=O)[C@H](Cc1ccccc1)NC(=O)OC(C)(C)C)C(=O)NCC(C)(C)CN(C)C | 25 nM | – |
| C=C(C[C@H](O)[C@H](CC(C)C)NC(=O)[C@H](C)NC(=O)[C@H](Cc1ccccc1)NC(=O)OC(C)(C)C)C(=O)N[C@H](O)CC(C)C | 6000 nM | – |
| CC(C)CNC(=O)[C@@](O)(CN)C[C@H](O)[C@H](CC1CCCCC1)NC(=O)[C@H](Cc1cnc[nH]1)NC(=O)[C@H](Cc1ccccc1)NC(=O)OC(C)(C)C | 35 nM | – |
| C=C(C[C@H](O)[C@H](CC1CCCCC1)NC(=O)[C@H](Cc1c[nH]cn1)NC(=O)[C@H](Cc1ccccc1)NC(=O)CC(C)(C)C)C(=O)NC | 2 nM | – |
| CNC(=O)C1(C[C@H](O)[C@H](CC2CCCCC2)NC(=O)[C@H](C)NC(=O)[C@H](Cc2ccccc2)NC(=O)OC(C)(C)C)CO1 (stereo partly drawn) | 40 nM | – |
| C=C(C[C@H](O)[C@H](CC(C)C)NC(=O)[C@H](C)NC(=O)[C@H](Cc1ccccc1)NC(=O)OC(C)(C)C)C(=O)NCC(C)C | 400 nM | inhibition (Renin (Homo sapiens) [5]): 48%; inhibition (Renin (Homo sapiens) [6]): 43% |
| C=C(C[C@H](O)[C@H](CC1CCCCC1)NC(=O)[C@H](C)NC(=O)[C@H](Cc1ccccc1)NC(=O)OC(C)(C)C)C(=O)NCCC(C)C | 10 nM | inhibition (Renin (Homo sapiens) [7]): 38%; inhibition (Renin (Homo sapiens) [8]): 31% |
| CC(C)CNC(=O)[C@@](O)(CCl)C[C@H](O)[C@H](CC1CCCCC1)NC(=O)[C@H](Cc1c[nH]cn1)NC(=O)[C@H](Cc1ccccc1)NC(=O)OC(C)(C)C | 20 nM | – |
| C=C(C[C@H](O)[C@H](CC1CCCCC1)NC(=O)[C@H](CC(C)C)NC(=O)[C@H](Cc1ccccc1)NC(=O)OC(C)(C)C)C(=O)NCCC(C)C | 4 nM | – |
| CC(C)CCNC(=O)[C@@](C)(O)C[C@H](O)[C@H](CC1CCCCC1)NC(=O)[C@H](Cc1c[nH]cn1)NC(=O)[C@H](Cc1ccccc1)NC(=O)OC(C)(C)C | 5.5 nM | – |
| CC(C)CCNC(=O)[C@](C)(O)C[C@H](O)[C@H](CC1CCCCC1)NC(=O)[C@H](Cc1c[nH]cn1)NC(=O)[C@H](Cc1ccccc1)NC(=O)OC(C)(C)C | 50 nM | – |
| C=C(C[C@H](O)[C@H](CC1CCCCC1)NC(=O)[C@H](Cc1ccccc1)NC(=O)[C@H](Cc1ccccc1)NC(=O)OC(C)(C)C)C(=O)NCC(C)(C)CN(C)C | 8.5 nM | – |
| C=C(C[C@H](O)[C@H](CC1CCCCC1)NC(=O)[C@H](CC(C)C)NC(=O)[C@H](Cc1ccccc1)NC(=O)OCC)C(=O)NCC(C)(C)CN(C)C | 10 nM | – |
| CC(C)CNC(=O)[C@](O)(CN=[N+]=[N-])C[C@H](O)[C@H](CC1CCCCC1)NC(=O)[C@H](Cc1cnc[nH]1)NC(=O)[C@H](Cc1ccccc1)NC(=O)OC(C)(C)C | 1 nM | – |
| C=C(C[C@H](O)[C@H](CC1CCCCC1)NC(=O)[C@H](Cc1c[nH]cn1)NC(=O)[C@H](Cc1ccccc1)NC(=O)OC(C)(C)C)C(=O)NCC(C)C | 2 nM | – |

More lines, in order of falling IC50 (Renin), values ahead:

| IC50 (Renin) | Compound | other results |
| --- | --- | --- |
| 2000 nM | C=C(C[C@H](O)[C@H](CC1CCCCC1)NC(=O)[C@H](Cc1c[nH]cn1)NC(=O)[C@H](CO)NC(=O)OC(C)(C)C)C(=O)NCCC(C)C | – |
| 200 nM | C=C(C[C@H](O)[C@H](CC(C)C)NC(=O)[C@H](C)NC(=O)[C@H](Cc1ccccc1)NC(=O)OC(C)(C)C)C(=O)NCCC(C)C | – |
| 150 nM | C=C(C[C@H](O)[C@H](CC1CCCCC1)NC(=O)[C@H](C)NC(=O)[C@H](Cc1ccccc1)NC(=O)OC(C)(C)C)C(=O)NCCc1ccccc1 | – |
| 100 nM | C=C(C[C@H](O)[C@H](CC1CCCCC1)NC(=O)C(Cc1c[nH]cn1)NC(=O)C(C)(O)c1ccccc1)C(=O)NCCC(C)C (stereo partly drawn) | – |
| 50 nM | C=C(C[C@H](O)[C@H](CC1CCCCC1)NC(=O)[C@H](C)NC(=O)[C@H](Cc1ccccc1)NC(=O)OC(C)(C)C)C(=O)NCC1CCCCC1 | inhibition (Renin (Homo sapiens) [9]): 49%; inhibition (Renin (Homo sapiens) [10]): 53% |
| 30 nM | CC(C)CNC(=O)[C@](O)(CC(C)C)C[C@H](O)[C@H](CC1CCCCC1)NC(=O)[C@H](Cc1c[nH]cn1)NC(=O)[C@H](Cc1ccccc1)NC(=O)OC(C)(C)C | – |
| 25 nM | CC(C)CCNC(=O)C1(C[C@H](O)[C@H](CC2CCCCC2)NC(=O)[C@H](C)NC(=O)[C@H](Cc2ccccc2)NC(=O)OC(C)(C)C)CO1 (stereo partly drawn) | inhibition (Renin (Homo sapiens) [3]): 66%; inhibition (Renin (Homo sapiens) [4]): 61% |
| 20 nM | CC(C)CNC(=O)[C@@](O)(CN=[N+]=[N-])C[C@H](O)[C@H](CC1CCCCC1)NC(=O)[C@H](Cc1cnc[nH]1)NC(=O)[C@H](Cc1ccccc1)NC(=O)OC(C)(C)C | – |
| 15 nM | CC(C)CNC(=O)[C@](O)(CN)C[C@H](O)[C@H](CC1CCCCC1)NC(=O)[C@H](Cc1c[nH]cn1)NC(=O)[C@H](Cc1ccccc1)NC(=O)OC(C)(C)C | – |
| 10 nM | C=C(C[C@H](O)[C@H](CC1CCCCC1)NC(=O)[C@H](C)NC(=O)[C@H](Cc1ccccc1)NC(=O)OC(C)(C)C)C(=O)NCC(C)C | – |
| 5 nM | C=C(C[C@H](O)[C@H](CC1CCCCC1)NC(=O)[C@H](Cc1c[nH]cn1)NC(=O)[C@H](Cc1ccccc1)NC(=O)OC(C)(C)C)C(=O)NCC(C)(C)CN(C)C | – |
| 5 nM | C=C(C[C@H](O)[C@H](CC1CCCCC1)NC(=O)[C@H](CC(C)C)NC(=O)[C@H](Cc1ccccc1)NC(=O)OCC)C(=O)NCC(C)C | – |
| 4 nM | C=C(C[C@H](O)[C@H](CC1CCCCC1)NC(=O)[C@H](Cc1c[nH]cn1)NC(=O)[C@H](Cc1ccccc1)NC(C)=O)C(=O)NCCC(C)C | – |
| 3 nM | C=C(C[C@H](O)[C@H](CC1CCCCC1)NC(=O)[C@H](Cc1c[nH]cn1)NC(=O)[C@H](Cc1ccccc1)NC(=O)OCC)C(=O)NCCC(C)C | – |
| 1.5 nM | C=C(C[C@H](O)[C@H](CC1CCCCC1)NC(=O)[C@H](Cc1c[nH]cn1)NC(=O)[C@H](Cc1ccccc1)NC(=O)OC(C)(C)C)C(=O)NCCC(C)C | – |
| 0.8 nM | CC(C)CNC(=O)[C@](O)(CCl)C[C@H](O)[C@H](CC1CCCCC1)NC(=O)[C@H](Cc1cnc[nH]1)NC(=O)[C@H](Cc1ccccc1)NC(=O)OC(C)(C)C | – |

Source: ChEMBL document CHEMBL1123892, “Renin inhibitors based on novel dipeptide analogues. Incorporation of the dehydrohydroxyethylene isostere at the scissile bond” (J Med Chem, 1987)
